Hits are enriched below; roughly 1.6% of the tested compounds scored in any of these assays.
NR2E3 ag-1 – agonists of human NR2E3 nuclear receptor | CHO-S Gal4-NCOR/VP16-NR2E3 two-hybrid, luciferase | inhibition of corepressor binding, % at 3.98 µM | Q9Y5X4 | hit rate 0.35% among 360,000;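 active = inhibition above the mean of all tested compounds plus 3 SD, cut at about 70% in these data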;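 note: 0% = DMSO with NR2E3 transfected cells and 100% = cells lacking NR2E3 construct; higher means lower luciferase signal from less NR2E3 corepressor binding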
Target sequence (Q9Y5X4 whole entry, looked up, the tested form may be a part): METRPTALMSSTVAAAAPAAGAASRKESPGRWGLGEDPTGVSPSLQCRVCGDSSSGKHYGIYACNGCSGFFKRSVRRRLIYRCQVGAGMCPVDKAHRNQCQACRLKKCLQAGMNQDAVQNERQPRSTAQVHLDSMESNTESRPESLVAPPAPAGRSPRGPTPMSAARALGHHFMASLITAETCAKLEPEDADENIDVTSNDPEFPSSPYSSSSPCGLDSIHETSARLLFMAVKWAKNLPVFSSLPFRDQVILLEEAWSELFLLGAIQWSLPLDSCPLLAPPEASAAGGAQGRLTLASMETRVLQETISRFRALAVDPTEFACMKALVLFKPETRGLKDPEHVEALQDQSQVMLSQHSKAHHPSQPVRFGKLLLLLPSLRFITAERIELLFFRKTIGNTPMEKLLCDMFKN
NR2E3 ag-2 – agonists of human nuclear receptor NR2E3 | inhibition of corepressor binding, % at 4.78 µM | GST-NR2E3/biotin-RetCOR TR-FRET, 1536-well | Q9Y5X4 | AID 2300 | hit rate 0.12% among 320,000;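 active = percent inhibition above the cutoff of mean plus 3 SD of all tested compounds, set per screening campaign, cut at about 20% in these data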;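 note: 0% = DMSO wells and 100% = biotin wells as full block of FRET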
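Material – GST-tagged NR2E3 plus biotinylated RetCOR corepressor · Quantity – NR2E3 fusion 1.35 nM · Times – 5 h incubation at 4 °C · Medium – pH 7.5 Tris-based buffer · Technique – TR-FRET, Eu(K)-anti-GST donor, streptavidin-D2 acceptor, ex 340, em 617/671 nm · Benchmarks – high control biotin, low control 0.6% DMSO · Format – 1536-well plates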
PG9 binder – PG9 antibody binding by small molecule; AID 624416; TR-FRET gp120-PG9 antibody binding; hit rate 0.43% among 360,000; inhibition, % at 6.7 µM; in the data active = inhibition above about 8.5%
PKA-R2B activ – activators of human PKA-R2B complex | PKA-R2B holoenzyme dissociation, Cy5-IP20 fluorescence polarization; R2B truncated from residue 108, S112A mutant; 0% DMSO only, 100% 113 µM cGMP | activation, % at 11.4 µM | AID 504700 | P22694+P31323 | hit rate 0.079% among 340,000;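 active = activation above a cutoff set at the mean over all compounds plus 3 SD, cut at about 18% in these data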;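 note: higher means more holoenzyme dissociation and a rise in polarization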
PKA-R1A act – activates the PKA-R1A holoenzyme complex | PKA-R1A dissociation, Cy5-IP20 fluorescence polarization; scaled: DMSO 0%, 113 µM cGMP 100% | activation, % at 11.4 µM | hit rate 0.083% among 340,000 | AID 504707;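 active = percent activation above the mean of all tested compounds plus 3 SD, cut at about 19% in these data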;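 note: higher means more PKAc released from R1A so a rise in polarization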
Rev-erbA mod – Rev-erb alpha (human) modulation; Rev-erbα–FITC-DNA binding, fluorescence polarization, 90 min; AID 1259318; hit rate 0.79% among 370,000; activity, % at 10 µM; P20393;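 active = activity above about 14%, limit read from the data; passing the limit was not always enough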;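 note: 0% = DMSO wells with 35 nM protein and 100% = DMSO wells with 750 nM protein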
Rev-erbA confirm – confirmation of modulators of human Rev-erb alpha DNA binding. hit rate 61% among 3,000. Rev-erb alpha FITC-DNA binding, fluorescence polarization, 90 min. AID 1259319. activation, % at 25 µM. shares compounds with Rev-erbA mod;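 active = activation at or above a set limit, or at least 3 SD above the negative control mean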;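 note: 0% = 35 nM protein with DMSO and 100% = 750 nM protein high control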
RORg counter – counter-screen for Rev-erb alpha modulators: RORgamma DNA binding. hit rate 8% among 910. shares compounds with Rev-erbA mod. purified RORgamma protein-FITC-DNA binding, fluorescence polarization. IC50, µM. AID 1259320;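 active = Compounds whose fitted half-maximal concentration for disrupting protein-DNA binding is below 10 micromolar; the record names Rev-erb in its text, so the target is in doubt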
An asterisk follows results filed as active; i = inactive; . = no result given.

SMILES	NR2E3 ag-1	NR2E3 ag-2	PG9 binder	PKA-R2B activ	PKA-R1A act	Rev-erbA mod	Rev-erbA confirm	others
O=C(O)C1CC=CCC1C(=O)N1CCN(c2nc(-c3ccccc3)c3ccccc3n2)CC1 (configuration not stated)	-2	-2	1	2	-6	-5	.
Nc1nc(-c2cccs2)c(CC(=O)O)s1	19	-2	-2	3	-5	3	.
CS(=O)(=O)c1ccc(Cl)c(NC(=O)CSc2nnc(C3CC3)n2C2CC2)c1	-3	4	0	-2	5	17*	0
CN(C)c1ccc(P(=O)(Nc2ccccc2)N2CCOCC2)c(NC(=O)c2cccs2)c1 (configuration not stated)	3	-2	-2	-1	4	42*	19*
Cc1n[nH]c(C)c1N1C(=O)c2cccc3c(N4CCCCCC4)ccc(c23)C1=O	17	3	-3	-2	-4	94*	90*	RORg counter=>40
Cc1nc(N2CCN(c3ccccn3)CC2)c2c(C)c(C(=O)Nc3ccc(F)cc3Cl)sc2n1	-56	1	0	-4	1	34*	20*
CCc1nnc2sc(-c3ccc(NC(=O)c4ccc5c(c4)OCCO5)cc3)nn12	-20	-4	1	-1	11	92*	58*
COC[C@@H](O)[C@H]1OCc2cccc(OC)c2[C@@H]1/C=C/c1ccccc1	.	.	.	.	.	5	.
O=C(CC(=O)Nc1cccc(F)c1)Nc1cccc(F)c1	-6	-1	0	-7	5	-4	.
C=CCN(CC#CC1=CCCCC1)Cc1ccccc1	.	.	.	.	.	0	.
N#C/C(C(=O)Oc1ccccc1)=C1/Nc2ccccc2-c2ccccc21	-7	.	2	-16	5	44*	31*
COc1cc2[nH]c(C(=O)N3CCc4ccccc4C3)cc2c(OC)c1OC	1	1	1	-2	-4	-4	.
COc1cccc(-n2nnc3c(=O)n(CC(=O)Nc4ccccc4C)cnc32)c1	-3	5	1	-1	-12	23*	5
COc1ccc(/C=N\NC(=O)Cc2cccs2)c(OC)c1OC	.	.	.	.	.	-5	.
CC(=O)c1ccccc1NC(=O)c1cc(S(=O)(=O)N2CCOCC2)ccc1N1CCCC1	0	-3	1	-1	-4	144*	145*	RORg counter=>40
COC(=O)c1sc(C(F)(F)F)c(-c2ccccc2)c1S(=O)(=O)N1CCOCC1	9	.	-2	-8	-2	16	.
CS(=O)(=O)NCCNc1cc(Cl)ccc1[N+](=O)[O-]	-6	-1	-1	6	1	17*	6
Cc1ccnc(NS(=O)(=O)c2ccc(NC(=O)c3cc(-c4ccc(Br)cc4)nc4ccccc34)cc2)n1	3	-1	-1	1	-14	39*	17*
Fc1ccc2nc(Nc3nc4cc5c(cc4s3)OCCO5)sc2c1	-129	2	-5	-2	-11	32*	39*	RORg counter=>40
COC(=O)Cc1ccc(NC(=O)c2ccc(Br)o2)cc1	-97	0	1	-12	1	4	.
O=C(Nc1ccccc1Cl)c1ccc2c(=O)n3c(nc2c1)CCC3	-59	0	1	-4	-4	0	.
Cc1cc(N2CCCC2)ccc1/C=C1\NC(=S)N(C)C1=O	-30	-7	-13	-1	-3	30*	50*	RORg counter=>40
COC(=O)c1cc(COc2ccc3c4c(c(=O)oc3c2)CCCC4)c(C)o1	16	2	-2	4	-11	6	.
O=c1c(=O)n2c(nn1Cc1ccc(F)cc1)sc1ccccc12	-22	-3	1	2	7	33*	20*
COc1ccc(NC(=O)NNC(=O)c2cc3ccccc3cc2O)cc1	-35	-2	-1	2	17	46*	30*	RORg counter=>40
SMILES	NR2E3 ag-1	NR2E3 ag-2	PG9 binder	PKA-R2B activ	PKA-R1A act	Rev-erbA mod	Rev-erbA confirm	others
COC(=O)c1cc2cc(Cl)ccc2nc1SC	-12	8	1	5	8	98*	53*	RORg counter=i
Cc1c(C(C)(C)C)sc(=NC(=O)c2ccccc2O)n1C	-109	0	-1	0	5	21*	-10
CCCCNC(=O)C[C@H]1C[C@@]2(C(=O)OC)C(=C[C@H](COCc3ccccc3)O[C@@H]2C)N(Cc2ccco2)C1=O	.	.	.	.	.	-4	.
Cc1nc(SCc2nc3ccc(C(=O)c4ccccc4)cc3[nH]2)c2oc3ccccc3c2n1	-4	.	-58	-1	-5	63*	76*
CC(=O)Nc1ccc2nc(NC(=O)COc3ccccc3)sc2c1	-23	1	0	-1	-8	3	.
CCc1ccc(OCC(=O)Nc2cccc3nsnc23)cc1	-6	-3	-2	-11	-3	-2	.
N#Cc1cccc(Cn2ccc3ccc(-c4ccc5ccn(Cc6ccccc6)c5c4)cc32)c1	.	.	.	.	.	15	.
Cc1nc2c(-c3ccc(Cl)cc3)cnn2c(N)c1-c1ccc(F)cc1	32	1	0	2	-5	3	.
COc1ccccc1N=Nc1nc(-c2ccccc2)c(-c2ccccc2)[nH]1	-25	0	-1	9	-10	35*	41*	RORg counter=1.1*
O=C(Nc1ccc(S(=O)(=O)C(F)F)cc1)c1ccc2c(=O)n3c(nc2c1)CCC3	16	1	2	-7	5	20*	9
C/C(=N\NC(=O)C1CCCN(S(=O)(=O)c2ccccc2)C1)c1ccccn1 (configuration not stated)	-4	-1	1	-5	-7	-3	.
CCOc1ccc(-n2c(SCC(=O)Nc3ccc(CC)cc3)nc3n[nH]c(C)c3c2=N)cc1	-6	2	0	7	-3	6	.
Cc1ccc(-c2cc(C(=O)NCc3cnn(C)c3C)c3cc(Br)ccc3n2)cc1	-28	-250	-8	-1	-4	32*	11
S=c1[nH]ncn2c1cc1oc3ccccc3c12	-42	-137	8	7	4	34*	20*
Cc1cc2cc(CN(Cc3ccco3)C(=O)C3CCCCC3)c(=O)[nH]c2cc1C	-13	-1	1	9	-2	43*	44*
N#Cc1ccc(Cn2ccc3ccc(-c4ccc5ccn(C(=O)c6ccccc6)c5c4)cc32)cc1	.	.	.	.	.	5	.
CCn1c2ccccc2c2nn(C)c(=N)nc21	-20	2	1	-5	-7	5	.
CC(OC(=O)c1cc2c(ccc3ccccc32)oc1=O)c1nc2ccccc2s1 (configuration not stated)	-19	5	-2	-3	-3	54*	33*	RORg counter=>40
